# Assay outcomes from PubChem.
# H9c2 TAG inh: triacylglycerol accumulation inhibition; H9c2 cells, Nile Red lipid (TAG) fluorescence; cells loaded with 200 µM oleic acid; inhibition, % at 12.5 µM; 0.66% of 230,000 active;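 active = pattern-corrected inhibition of lipid staining of at least 50% with the nuclear-stain viability signal not falling by more than 50%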;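 note: 0% = DMSO wells and 100% = triacsin C control wells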
# Gli-Sufu antag: blocks Gli-Sufu signaling in a luciferase reporter; Sufu-KO-LIGHT fibroblasts, Gli luciferase reporter luminescence; inhibition, % at 5 µM; 0.74% of 340,000 active;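 active = inhibition above about 55%, limit read from the data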;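 note: 0% = DMSO-treated cells and 100% = wells with medium but no cells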
# hiPSC survival: hiPSC single-cell survival enhancement | ATPlite luminescence; 100% = ROCK inhibitor wells, 0% = DMSO | survival enhancement, % at 20 µM | 0.044% of 360,000 active; in the data active = survival enhancement above about 18%;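 note: cells exposed to compounds for 16 hours before the ATP read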
# Hep lipid drop: hepatic lipid droplet formation modulation. inhibition, % at 6.5 µM. AID 1656. AML12 mouse hepatocytes, oleate lipid droplets, BODIPY imaging. 0.4% of 240,000 active;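 active = lipid droplet intensity inhibited by at least 50%, with more than 500 cells counted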
#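 Assay system: AML12 mouse liver cells | Compound: 6.5 µM single-point dosing | Schedule: Overnight exposure | Technique: Fluorescence imaging, 20x objective, two fields per well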
# 697 NFkB inh: lowers PMA/ionomycin-induced NF-kB signal in 697 B cells; 697 B-cell NF-kB luciferase reporter, 16 h; inhibition, % at 4 µM; 0.33% of 330,000 active; AID 435022; in the data active = inhibition above about 35%
# Jurkat NFkB inh: lowers PMA/ionomycin-induced NF-kB signal in Jurkat cells. PMA/ionomycin-induced NF-kB luciferase reporter, luminescence. inhibition, % at 4 µM. 0.53% of 330,000 active. AID 435003; in the data active = inhibition above about 50%
# Jurkat NFkB conf: inhibitors of the PMA/ionomycin-induced NF-kB reporter in Jurkat cells, retest; AID 435020; Jurkat NF-kB luciferase, 16 h; 27% of 2,700 active; shares compounds with Jurkat NFkB inh; inhibition, % at 4 µM;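 active = inhibition reaching about 45% at 4 µM in either replicate, limit read from the data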;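 note: plate controls were PMA/ionomycin stimulated DMSO wells for no effect and unstimulated DMSO wells for full effect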
# * marks the source's active call; other numbers are inactive results; ? = inconclusive; · = not tested or not shown. In the library only some 1.8% were active in any assay of this set; here they are far more common.
SMILES,H9c2 TAG inh,Gli-Sufu antag,hiPSC survival,Hep lipid drop,697 NFkB inh,Jurkat NFkB inh,Jurkat NFkB conf
N=c1sccn1CC(=O)NC(c1ccccc1)c1ccccc1,30,42,-1,26,5,-2,·
Cc1ccc(N/C(N)=N/c2nc(C)cc(N3CCCCC3)n2)c(C)c1,39,85*,-2,10,-78,89*,16
Cn1c2ccccc2c2cc(/C=C(\NC(=O)c3ccccc3)C(=O)O)ccc21,-9,-32,0,9,-20,-2,·
C(=N\Nc1ccccn1)/c1ccc2c(c1)OCCO2,-8,-118,-3,2,-213,-172,-106
Cc1ccc(-n2[nH]c(=O)c(-c3ccccn3)c2C)cc1,1,16,-3,-2,-25,58*,26
C=CCNc1ncnc2c1cnn2-c1ccc(OC)cc1,·,-109,-2,·,-130,-154,-80
CN(C)c1ccc(/C=C2\CCC/C(=C\c3ccccc3)C2=O)cc1,·,-3,0,1,·,·,·
C[C@H]1C[C@H]2[C@@H]3CCC4=CC(=O)C=C[C@]4(C)[C@@]3(F)[C@@H](O)C[C@]2(C)[C@@]1(O)C(=O)CO,19,6,0,·,16,11,·
CCSc1nc2sc3c(c2c(=O)n1-c1ccccc1)CCN(C(C)C)C3,·,18,0,5,-41,-13,·
CCOC(=O)c1c(C)[nH]c(C(=O)OCC(=O)Nc2sccc2C(N)=O)c1C,-19,51,0,·,-46,13,·
COc1ccc(Cl)cc1NC(=O)CN(C)C(=O)c1cc2c(F)cccc2s1,-3,-2,1,·,1,58*,17
C=CCNC(=S)N/N=C(\C)c1ccccn1,·,84*,-4,-177,24,78*,51*
COC(=O)CNC(=O)Cc1c(C)n(C(=O)c2ccc(Cl)cc2)c2ccc(OC)cc12,10,-24,0,-7,-20,4,·
COc1ccc(OCC(=O)Nc2ccc(OC)c(S(=O)(=O)N3CCCCC3)c2)cc1,-1,2,0,·,-36,50*,19
CCOC(=O)c1cnc2c(ccc3ccccc32)c1N,16,-85,0,22,-120,-166,-117
Cc1cc(NC(=O)CSc2nnc(-c3ccccc3)c(-c3ccccc3)n2)no1,6,-3,0,39,4,60*,13
Cn1c(CNC(=O)c2ccco2)nnc1SCC(=O)c1ccc(F)cc1,-25,10,1,23,1,-1,·
N#CC1=C(N)OC2=C(CCc3ccccc32)C1c1ccccc1 (stereo unspecified),·,25,-2,101*,-37,76*,8
O=C(CCl)NN1C(=O)NC(c2ccccc2)(c2ccccc2)C1=O,·,-22,0,13,4,-7,·
CC(=O)c1ccc2noc(-c3ccc(C)cc3)c2c1,-3,-3,1,7,1,-14,·
CC1Oc2ccccc2N(CC(=O)N2CCCC2)C1=O (stereo unspecified),·,14,-1,14,-22,-14,·
Cc1ccc(C(=O)Nc2nc3c(s2)CCCC3)o1,-18,-103,-6,1,-197,-155,-87
Cc1ccc(NC(=O)CSc2nc3ccccc3c3nc4ccccc4n23)cc1,·,46,-2,·,3,73*,39
CCCCC(=O)N(Cc1ccc(-c2ccccc2-c2nn[nH]n2)cc1)[C@H](C(=O)O)C(C)C,·,·,·,9,12,4,·
COc1ccc(C(C)=O)cc1COc1cccnc1[N+](=O)[O-],·,22,-1,-4,-18,55*,1
SMILES,H9c2 TAG inh,Gli-Sufu antag,hiPSC survival,Hep lipid drop,697 NFkB inh,Jurkat NFkB inh,Jurkat NFkB conf
Cc1ccc(C(=O)Nc2ccc(Cl)cc2C)c(Cl)c1,14,·,0,3,-90,-153,-103
CC(C)Oc1ccccc1C1CC(=O)Nc2cc3c(cc21)OCO3 (stereo unspecified),·,54,0,·,7,76*,53*
CCN(CC)CCNC(=O)COc1ccc(Cl)cc1Cl,·,8,0,·,12,-4,·
COC(=O)CSc1nc2ccc(C)cc2cc1C#N,5,-6,0,18,-153,-180,-111
COc1cc2sc3ccc(-c4ccc(N(C)C)nc4)cc3c(=O)c2cc1OC,·,·,·,·,-161,-159,-79
CC(=O)n1cc(N(C(=O)CCl)c2ccc(C)cc2)c2ccccc21,65*,4,0,6,8,76*,-1
O=C1CC(c2cc(Br)ccc2F)c2cc3c(cc2N1)CCC3 (stereo unspecified),·,37,-3,·,8,73*,48*
COc1ccc(NC(=O)CSc2nc3ccc(Nc4nc(N5CCOCC5)nc(N5CCOCC5)n4)cc3s2)cc1,·,-6,0,12,1,-8,·
N#Cc1ccc(C(=O)Nc2ccc3ccccc3c2)cc1,·,22,0,-17,-200,-177,-133
N#Cc1c(N2CCCC(O)C2)nc(N)c2c(N)nc3c(c12)CC(=O)N3C12CC3CC(CC(C3)C1)C2 (stereo unspecified),-47,-23,-4,·,-28,85*,48
CCCSc1nnc(Sc2nnnn2-c2ccccc2)s1,·,30,-4,-127,-30,87*,61*
CCN(CC)c1ccc(-c2nn3c(-c4ccccc4OC)nnc3s2)cc1,·,39,-1,·,-119,79*,64*
COc1ccc(CCNC(=O)CCC(=O)N2CCOc3ccc(Cl)cc32)cc1OC,18,-5,0,-7,-10,6,·
COc1ccc(NC2=NC(=S)N(c3cccc(C)c3)C23CCCCC3)cc1,-7,12,0,-2,24,-5,·
CCOC(=O)C(C)Oc1cccc2c(=O)n(CC(=O)NCc3ccco3)ccc12 (stereo unspecified),43,30,-4,?,-14,57*,43
Cc1ccc(C)c(CN2C(=O)c3ccccc3S(=O)(=O)c3ccc(C(=O)N4CCN(C)CC4)cc32)c1,·,3,2,-7,0,-6,·
CCOC(=O)C1CCN(CC(=O)Nc2ccc(S(=O)(=O)N3CCC(C)CC3)cc2)CC1,·,-7,0,3,-3,25,·
COc1ccc(C(=O)NCCOc2ccccc2)cc1S(=O)(=O)N1CCOCC1,18,-9,0,·,11,10,·
COc1cc2c(cc1O)CC[C@@H]1[C@@H]2CC[C@]2(C)[C@@H](O)CC[C@@H]12,31,-12,0,-5,-43,61*,54*
C/C(=N\NC(=O)c1ccc(OC2OCCOC2Oc2ccc(C(=O)N/N=C(\C)c3ccncc3)cc2)cc1)c1ccncc1 (stereo unspecified),24,-2,-1,0,-47,52*,8
O=C1C(Cl)=C(NCCCO)C(=O)c2ccccc21,141,10,-2,-11,-6,-11,·
Cc1ccc(NC2CCCN(C(=O)CCN3CCOCC3)C2)cc1C (stereo unspecified),5,-2,0,-16,7,11,·
